The values that follow come from ChEMBL document CHEMBL1275301, “Antihypertensive activity of newer 1,4-dihydro-5-pyrimidine carboxamides: synthesis and pharmacological evaluation” (2010).

Assay [1] deals with Rattus norvegicus. The experiment in a line: Antihypertensive activity against DOCA-salt induced hypertension in albino rat assessed as reduction in systolic blood pressure at 10 mg/kg, po after 300 mins by tail-cuff method. The class given is functional. Conditions: Artery, 5 h. An outline of the steps:
(§1)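 Rats given DOCA 20 mg/kg s.c. twice weekly in olive oil for 4 weeks, with 1% w/v NaCl as drinking water, reaching systolic 160–180 mm Hg. Rats were trained in restrainer and tail-cuff sessions. Compounds in 0.5% CMC were dosed at 10 mg/kg by oral feeding needle, with vehicle and nifedipine groups. BP was read before dosing and after, with the tail warmed at 37 °C for 2–5 min. Each compound was run three times in one week and readings averaged.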

The subject of assay [2] is Rattus norvegicus. Briefly: Antihypertensive activity against DOCA-salt induced hypertension in albino rat assessed as reduction in systolic blood pressure at 10 mg/kg, po after 360 mins by tail-cuff method. The class given is functional. The note with it: Artery, 6 h. Summed up:
as §1

The subject of assay [3] is Rattus norvegicus. Briefly: Antihypertensive activity against DOCA-salt induced hypertension in albino rat assessed as reduction in systolic blood pressure at 10 mg/kg, po after 60 mins by tail-cuff method. The class given is functional. The note with it: Artery, 1 h. Summed up:
as §1

Assay [4] relates to Rattus norvegicus. Briefly: Antihypertensive activity against DOCA-salt induced hypertension in albino rat assessed as reduction in systolic blood pressure at 10 mg/kg, po after 15 mins by tail-cuff method. The class given is functional. Conditions: Artery, 0.25 h. An outline of the steps:
as §1

Assay [5] relates to Rattus norvegicus. Briefly: Antihypertensive activity against DOCA-salt induced hypertension in albino rat assessed as reduction in systolic blood pressure at 10 mg/kg, po after 120 mins by tail-cuff method. The class given is functional. Conditions: Artery, 2 h. Summed up:
as §1

Assay [6] has as its system Rattus norvegicus. The experiment in a line: Antihypertensive activity against DOCA-salt induced hypertension in albino rat assessed as reduction in systolic blood pressure at 10 mg/kg, po up to 360 mins by tail-cuff method. Conditions: Artery. The class given is functional, organism-based. On the set-up: dose 10 mg/kg. Summed up: as §1
Assay [7] concerns Rattus norvegicus. Briefly: Antihypertensive activity against DOCA-salt induced hypertension in albino rat assessed as reduction in systolic blood pressure at 10 mg/kg, po after 900 mins by tail-cuff method. The format is functional. Conditions: Artery, 15 h. An outline of the steps:
as §1

Assay [8] deals with Rattus norvegicus. Briefly: Antihypertensive activity against DOCA-salt induced hypertension in albino rat assessed as reduction in systolic blood pressure at 10 mg/kg, po after 180 mins by tail-cuff method. Conditions: Artery, 3 h. The class given is functional. Summed up:
as §1

The subject of assay [9] is Rattus norvegicus. Briefly: Antihypertensive activity against DOCA-salt induced hypertension in albino rat assessed as reduction in systolic blood pressure at 10 mg/kg, po after 600 mins by tail-cuff method. The note with it: Artery, 10 h. The format is functional. An outline of the steps: as §1
Assay [10] deals with Rattus norvegicus. The experiment in a line: Antihypertensive activity against DOCA-salt induced hypertension in albino rat assessed as reduction in systolic blood pressure at 10 mg/kg, po after 240 mins by tail-cuff method. The format is functional. The note with it: Artery, 4 h. Summed up:
as §1

The subject of assay [11] is Rattus norvegicus. The experiment in a line: Antihypertensive activity against DOCA-salt induced hypertension in albino rat assessed as reduction in systolic blood pressure at 10 mg/kg, po after 720 mins by tail-cuff method. The class given is functional. The note with it: Artery, 12 h. An outline of the steps:
as §1

Assay [12] relates to Rattus norvegicus. The experiment in a line: Antihypertensive activity against DOCA-salt induced hypertension in albino rat assessed as reduction in systolic blood pressure at 10 mg/kg, po after 30 mins by tail-cuff method. The format is functional. Conditions: Artery, 0.5 h. An outline of the steps:
as §1

Usually inhibition in vivo stands for the relative decrease from the control value, in per cent.

The source made the active and inactive calls. The rule behind the calls is not given here.

On to `CC1=C(C(=O)Nc2ccc(F)cc2)C(c2ccc([N+](=O)[O-])cc2)N=C(SCc2ccc(Cl)cc2)N1` (centres undefined), for which the inhibition in vivo at 10 mg/kg in the assay with Rattus norvegicus [1] was 37.9%; in the assay with Rattus norvegicus [2] it was 39.7%; in the assay with Rattus norvegicus [3] it was 11.8%; in the assay on Rattus norvegicus [4], 3.6%; with Rattus norvegicus [5] it was 16%; in the assay on Rattus norvegicus [7], 16.9%. Also, the inhibition in vivo at 10 mg/kg in the assay with Rattus norvegicus [8] turned out to be 23.2%; in the assay with Rattus norvegicus [9] it was 28.2%; in the assay with Rattus norvegicus [10], 33.3%; in the assay on Rattus norvegicus [11], 22.2%; in the assay with Rattus norvegicus [12] it was 6.7%. In the assay on Rattus norvegicus [6], the result was Active.
For `CC1=C(C(=O)Nc2ccc(F)cc2)C(c2ccc([N+](=O)[O-])cc2)N=C(SCc2cccc(Cl)c2)N1` (centres undefined), the inhibition in vivo at 10 mg/kg in the assay on Rattus norvegicus [1] amounted to 18.5%; in the assay with Rattus norvegicus [2] it was 21.1%; in the assay on Rattus norvegicus [3] it was 7.2%; in the assay with Rattus norvegicus [4] it was 2.1%; in the assay with Rattus norvegicus [5], 9.8%; in the assay on Rattus norvegicus [7], 10.8%. Besides, the inhibition in vivo at 10 mg/kg with Rattus norvegicus [8] stood at 11.9%; in the assay with Rattus norvegicus [9], 16.4%; in the assay with Rattus norvegicus [10], 15.9%; in the assay on Rattus norvegicus [11] it was 12.9%; in the assay with Rattus norvegicus [12], 4.1%. The result in the assay on Rattus norvegicus [6] was Active.
For `CC1=C(C(=O)Nc2ccc([N+](=O)[O-])cc2)C(c2cccc([N+](=O)[O-])c2)N=C(SCc2ccccc2Cl)N1` (centres undefined), the inhibition in vivo at 10 mg/kg with Rattus norvegicus [1] was found to be 15.9%; in the assay with Rattus norvegicus [2] it was 17.5%; in the assay with Rattus norvegicus [3] it was 6.7%; in the assay on Rattus norvegicus [4], 2.1%; in the assay with Rattus norvegicus [5], 7.7%; in the assay with Rattus norvegicus [7], 7.2%. Also, the inhibition in vivo at 10 mg/kg was 9.3% in the assay with Rattus norvegicus [8]; 13.3% in the assay with Rattus norvegicus [9]; 12.8% with Rattus norvegicus [10]; 11.3% in the assay on Rattus norvegicus [11]; 3.6% in the assay on Rattus norvegicus [12]. For the same compound, the outcome in the assay on Rattus norvegicus [6] was Active.
In the case of `CC1=C(C(=O)Nc2ccc(Br)cc2)C(c2ccc(Cl)cc2Cl)N=C(SCc2ccc(F)cc2)N1` (centres undefined), the inhibition in vivo at 10 mg/kg in the assay with Rattus norvegicus [1] came to 38.5%; in the assay on Rattus norvegicus [2], 40.7%; in the assay on Rattus norvegicus [3], 16.9%; with Rattus norvegicus [4], 3.6%; in the assay with Rattus norvegicus [5], 22.7%; with Rattus norvegicus [7], 23.1%. The inhibition in vivo at 10 mg/kg amounted to 28.4% in the assay with Rattus norvegicus [8]; 33.3% with Rattus norvegicus [9]; 36.4% with Rattus norvegicus [10]; 27.3% in the assay on Rattus norvegicus [11]; 7.7% in the assay on Rattus norvegicus [12]. For the same compound, the outcome with Rattus norvegicus [6] was Active.
In the case of `CC1=C(C(=O)Nc2ccc(Br)cc2)C(c2ccc(Cl)cc2Cl)N=C(SCc2ccc(Cl)cc2)N1` (centres undefined), the inhibition in vivo at 10 mg/kg with Rattus norvegicus [1] came to 38.5%; in the assay with Rattus norvegicus [2], 39.7%; in the assay with Rattus norvegicus [3], 11.8%; in the assay with Rattus norvegicus [4], 4.1%; with Rattus norvegicus [5], 17.5%; in the assay on Rattus norvegicus [7], 22.1%. The inhibition in vivo at 10 mg/kg with Rattus norvegicus [8] worked out at 23.2%; with Rattus norvegicus [9] it was 30.3%; with Rattus norvegicus [10], 32.3%; with Rattus norvegicus [11], 25.8%; in the assay with Rattus norvegicus [12], 6.7%. Also, in the assay on Rattus norvegicus [6], the outcome was Active.
As for `COc1ccc(C2N=C(SCc3ccc(Cl)cc3)NC(C)=C2C(=O)Nc2ccc(Br)cc2)cc1` (centres undefined), the inhibition in vivo at 10 mg/kg is 37.9% with Rattus norvegicus [1]; 39.2% in the assay on Rattus norvegicus [2]; 12.3% in the assay with Rattus norvegicus [3]; 3.1% in the assay on Rattus norvegicus [4]; 16.5% in the assay on Rattus norvegicus [5]; 20% in the assay on Rattus norvegicus [7]. The inhibition in vivo at 10 mg/kg amounted to 22.7% with Rattus norvegicus [8]; 30.3% with Rattus norvegicus [9]; 29.2% with Rattus norvegicus [10]; 23.7% in the assay on Rattus norvegicus [11]; 7.2% in the assay on Rattus norvegicus [12]. In addition, in the assay with Rattus norvegicus [6], the outcome was Active.
`CC1=C(C(=O)Nc2ccc([N+](=O)[O-])cc2)C(c2cccc([N+](=O)[O-])c2)N=C(SCc2ccc(Cl)cc2)N1` (centres undefined): the inhibition in vivo at 10 mg/kg stood at 24.1% in the assay on Rattus norvegicus [1]; 33% in the assay on Rattus norvegicus [2]; 6.7% in the assay on Rattus norvegicus [3]; 2.1% with Rattus norvegicus [4]; 12.4% with Rattus norvegicus [5]; 12.3% with Rattus norvegicus [7]. In addition, the inhibition in vivo at 10 mg/kg in the assay with Rattus norvegicus [8] came out at 14.9%; in the assay with Rattus norvegicus [9] it was 26.2%; in the assay with Rattus norvegicus [10], 20%; with Rattus norvegicus [11], 15.5%; in the assay on Rattus norvegicus [12] it was 3.1%. For the same compound, in the assay with Rattus norvegicus [6], the result was Active.
Turning to `CC1=C(C(=O)Nc2ccc([N+](=O)[O-])cc2)C(c2ccc(Br)cc2)N=C(SCc2ccccc2Cl)N1` (centres undefined), the inhibition in vivo at 10 mg/kg worked out at 16.9% in the assay on Rattus norvegicus [1]; 13.9% with Rattus norvegicus [2]; 6.7% with Rattus norvegicus [3]; 1.5% with Rattus norvegicus [4]; 7.7% with Rattus norvegicus [5]; 4.1% with Rattus norvegicus [7]. Moreover, the inhibition in vivo at 10 mg/kg in the assay with Rattus norvegicus [8] came out at 11.3%; in the assay with Rattus norvegicus [9], 9.7%; with Rattus norvegicus [10] it was 15.4%; in the assay on Rattus norvegicus [11] it was 6.7%; with Rattus norvegicus [12] it was 3.6%. Further, the outcome in the assay with Rattus norvegicus [6] was Active.
For `CC1=C(C(=O)Nc2ccc(Br)cc2)C(c2ccc(Cl)cc2Cl)N=C(SCc2cccc(Cl)c2)N1` (centres undefined), the inhibition in vivo at 10 mg/kg came out at 18.5% in the assay on Rattus norvegicus [1]; 20.6% in the assay on Rattus norvegicus [2]; 6.2% in the assay with Rattus norvegicus [3]; 1.5% with Rattus norvegicus [4]; 8.8% in the assay with Rattus norvegicus [5]; 7.2% with Rattus norvegicus [7]. Moreover, the inhibition in vivo at 10 mg/kg in the assay with Rattus norvegicus [8] stood at 11.9%; in the assay with Rattus norvegicus [9], 15.4%; in the assay with Rattus norvegicus [10], 15.9%; in the assay on Rattus norvegicus [11], 11.3%; in the assay with Rattus norvegicus [12], 3.1%. Further, the result in the assay with Rattus norvegicus [6] was Active.
For the compound `CC1=C(C(=O)Nc2ccc([N+](=O)[O-])cc2)C(c2ccc(Br)cc2)N=C(SCc2ccccc2)N1` (centres undefined), the inhibition in vivo at 10 mg/kg with Rattus norvegicus [1] is 29.7%; in the assay with Rattus norvegicus [2], 37.6%; in the assay on Rattus norvegicus [3], 8.2%; in the assay with Rattus norvegicus [4], 2.1%; with Rattus norvegicus [5], 13.4%; in the assay on Rattus norvegicus [7] it was 19.5%. The inhibition in vivo at 10 mg/kg turned out to be 19.6% in the assay with Rattus norvegicus [8]; 27.2% in the assay with Rattus norvegicus [9]; 27.7% with Rattus norvegicus [10]; 21.1% in the assay on Rattus norvegicus [11]; 3.6% with Rattus norvegicus [12]. Moreover, the result in the assay on Rattus norvegicus [6] was Active.
As for `COc1ccc(C2N=C(SCc3ccccc3)NC(C)=C2C(=O)Nc2ccc(F)cc2)cc1OC` (centres undefined), the inhibition in vivo at 10 mg/kg in the assay on Rattus norvegicus [1] is 7.2%; in the assay on Rattus norvegicus [2], 3.6%; with Rattus norvegicus [3] it was 6.2%; with Rattus norvegicus [4], 1.5%; in the assay with Rattus norvegicus [5], 8.8%; with Rattus norvegicus [7], 1%. The inhibition in vivo at 10 mg/kg with Rattus norvegicus [8] was 12.9%; with Rattus norvegicus [9], 3.1%; in the assay with Rattus norvegicus [10], 11.8%; in the assay on Rattus norvegicus [11], 1.5%; in the assay with Rattus norvegicus [12], 3.6%. Also, the outcome in the assay with Rattus norvegicus [6] was Active.
Regarding `CC1=C(C(=O)Nc2ccc([N+](=O)[O-])cc2)C(c2cccc([N+](=O)[O-])c2)N=C(SCc2ccc(F)cc2)N1` (centres undefined), the inhibition in vivo at 10 mg/kg turned out to be 27.2% with Rattus norvegicus [1]; 36.1% with Rattus norvegicus [2]; 7.2% with Rattus norvegicus [3]; 2.6% with Rattus norvegicus [4]; 13.4% in the assay with Rattus norvegicus [5]; 15.4% with Rattus norvegicus [7]. In addition, the inhibition in vivo at 10 mg/kg in the assay on Rattus norvegicus [8] was found to be 17.5%; in the assay with Rattus norvegicus [9], 30.3%; in the assay with Rattus norvegicus [10] it was 22.6%; in the assay on Rattus norvegicus [11] it was 20.1%; in the assay on Rattus norvegicus [12] it was 4.1%. The result in the assay with Rattus norvegicus [6] was Active.
